The structures appear in SMILES notation.

The record followed here is ChEMBL document CHEMBL1156517, “Targeting thyroid hormone receptor-beta agonists to the liver reduces cholesterol and triglycerides and improves the therapeutic index” (Proc Natl Acad Sci U S A, 2007).

Data set [1] in a line: Clearance in Sprague-Dawley rat at 5 mg/kg, iv. Format: ADME, organism-based. Details: dose 5 mg/kg, route intravenous; call rule not given here. To be noted: in vivo. In a few lines:
(§1)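 Male SD rats received a 5 mg/kg i.v. dose. Parameters were derived from the plasma concentration–time profile of the parent and its active metabolite.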

The nature of data set [2]: Inhibition of CYP3A in Sprague-Dawley rat liver microsome at 10 uM. To be noted: microsomes. Format: ADME.
The subject of the next data set is Hepatocyte. Description: Cmax per10'6 cells in Sprague-Dawley rat hepatocytes at 10 uM. The class given is ADME, Liver. Details: dose 10 uM. In a few lines:
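Freshly isolated rat hepatocytes were incubated with compound. Intracellular levels of the active phosphonate were followed over time and expressed per 10⁶ cells, giving Cmax and tmax.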

Data set [3] deals with Thyroid hormone receptor beta (Homo sapiens, UniProt P10828). Briefly: Displacement of [125I]T3 from recombinant thyroid hormone receptor beta expressed in sf9 cells by scintillation proximity assay.
Sequence of Thyroid hormone receptor beta (P10828 whole entry): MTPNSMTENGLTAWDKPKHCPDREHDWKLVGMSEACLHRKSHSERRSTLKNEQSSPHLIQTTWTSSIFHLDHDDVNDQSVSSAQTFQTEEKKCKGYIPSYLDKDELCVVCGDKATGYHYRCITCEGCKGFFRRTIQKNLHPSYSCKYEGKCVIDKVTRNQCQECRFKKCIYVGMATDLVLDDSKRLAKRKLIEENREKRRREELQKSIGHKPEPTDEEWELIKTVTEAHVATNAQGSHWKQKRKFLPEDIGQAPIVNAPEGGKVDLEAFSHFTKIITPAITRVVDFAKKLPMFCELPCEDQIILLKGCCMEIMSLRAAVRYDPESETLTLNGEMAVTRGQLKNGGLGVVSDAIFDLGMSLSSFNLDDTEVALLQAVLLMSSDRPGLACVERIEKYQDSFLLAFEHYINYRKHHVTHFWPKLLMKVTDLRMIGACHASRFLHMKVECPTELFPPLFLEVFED
Data set [4] in a line: Drug excretion in Sprague-Dawley rat urine at 2 mg/kg, iv after 96 hrs. Format: ADME, organism-based. Details: dose 2 mg/kg, route intravenous. To be noted: read-out: Activity. In a few lines:
(§2)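 Mass balance used male SD rats (n = 6) given [³H]-labelled compound (2 mg/kg, 45.5 mCi/mmol) as an i.v. bolus. Cumulative radioactivity in urine, wash and feces was monitored at 0, 12, 24, 48, 72 and 96 h.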

Data set [5] in a line: AUC (0 to 24 hrs) in Sprague-Dawley rat at 10 mg/kg, iv. To be noted: plasma. Details: time < 24 hr, dose 10 mg/kg, route intravenous. Format: ADME, organism-based. In a few lines: (§3)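 Male SD rats, naïve or bile duct-cannulated (n = 3 per group), given MB07344 at 10 mg/kg i.v. MB07344 measured in plasma and in collected bile. AUC over 0–24 h taken from the plasma concentration–time profile.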

Data set [6] in a line: AUC (0 to 24 hrs) in bile-diverted Sprague-Dawley rat at 10 mg/kg, iv. Format: ADME, organism-based. Details: time < 24 hr, dose 10 mg/kg, route intravenous. To be noted: plasma. In a few lines:
as §3

A short description of data set [7]: Drug excretion in Sprague-Dawley rat feces at 2 mg/kg, iv after 96 hrs. To be noted: faeces, read-out: Activity. Set-up: dose 2 mg/kg, route intravenous. The class given is ADME, organism-based. In a few lines: as §2
Data set [8] is described as follows: Half life in Sprague-Dawley rat at 5 mg/kg, iv. Format: ADME, organism-based. Details: dose 5 mg/kg, route intravenous. To be noted: in vivo. A digest of the protocol: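 Male SD rats given a single 5 mg/kg i.v. dose. Half-life derived from the plasma concentration–time profile of the parent compound.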
Data set [9] in a line: Cmax in Sprague-Dawley rat at 5 mg/kg, iv. The class given is ADME, organism-based. Details: dose 5 mg/kg, route intravenous. To be noted: in vivo. A digest of the protocol:
as §1

Data set [10] can be described thus: AUC (0 to 24 hrs) in Sprague-Dawley rat at 5 mg/kg, iv. Details: time < 24 hr, dose 5 mg/kg, route intravenous. The class given is ADME, organism-based. To be noted: plasma. A digest of the protocol: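 Male SD rats received MB07344 at 5 mg/kg i.v. Pharmacokinetic parameters, including AUC over 0–24 h, were derived from the temporal plasma concentration profile of MB07344.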

Data set [11] in a line: Drug excretion in bile duct-canulated Sprague-Dawley rat bile at 10 mg/kg, iv. The class given is ADME, organism-based. Details: dose 10 mg/kg, route intravenous. To be noted: read-out: Activity. A digest of the protocol:
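Naïve and bile duct-cannulated SD rats (n = 3 per group) received 10 mg/kg i.v. Compound levels were measured in the collected bile and in plasma.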

Data set [12] addresses Thyroid hormone receptor alpha (Homo sapiens, UniProt P10827). Description: Displacement of [125I]T3 from recombinant thyroid hormone receptor alpha expressed in sf9 cells by scintillation proximity assay.
Data set [13] is described as follows: Volume of distribution in Sprague-Dawley rat at 5 mg/kg, iv. Format: ADME, organism-based. To be noted: in vivo. Details: dose 5 mg/kg, route intravenous.

Sequence of Thyroid hormone receptor alpha (P10827 whole entry): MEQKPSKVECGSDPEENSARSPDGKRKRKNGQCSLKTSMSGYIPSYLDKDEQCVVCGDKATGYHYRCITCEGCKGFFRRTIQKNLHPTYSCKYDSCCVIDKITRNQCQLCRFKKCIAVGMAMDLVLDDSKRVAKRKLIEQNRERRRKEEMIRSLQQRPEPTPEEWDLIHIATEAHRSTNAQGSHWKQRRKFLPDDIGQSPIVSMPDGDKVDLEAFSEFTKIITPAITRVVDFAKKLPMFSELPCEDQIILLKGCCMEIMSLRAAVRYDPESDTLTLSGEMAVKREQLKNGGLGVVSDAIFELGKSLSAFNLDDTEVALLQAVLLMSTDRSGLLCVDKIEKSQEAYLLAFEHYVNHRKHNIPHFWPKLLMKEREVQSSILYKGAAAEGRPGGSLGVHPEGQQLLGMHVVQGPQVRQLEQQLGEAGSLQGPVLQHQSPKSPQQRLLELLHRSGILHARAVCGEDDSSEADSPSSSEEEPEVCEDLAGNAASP

The molecule `Cc1cc(OCP(=O)(O)O)cc(C)c1Cc1ccc(O)c(C(C)C)c1` [MB07344] gave a clearance in data set [1] of 4.67 mL/min/kg. Further, the Activity entry in [2] was “Not Active”. In addition, the Cmax with Hepatocyte is 1.77 nmol; in data set [9] it was 40400 ng/mL. Besides, the Ki in data set [3] came to 2.17 nM; in data set [12], 35.2 nM. For the same molecule, the dose excreted at 96 h in [4] was found to be 2%; in data set [7], 98%. Also, the AUC(0-t) at 24 h was determined as 35100 ng·h/mL in data set [5], 48100 ng·h/mL in [6] and 16600 ng·h/mL in data set [10]. Further, the half-life in data set [8] is 1.27 h. Further, the dose excreted in [11] stood at 50%. In data set [13], this molecule gave a Vd of 0.39 L/kg.
